Fibroblast inh = blocks proliferation of human lung fibroblasts; LL 47 human lung fibroblast viability, ATP luminescence; stronger effect = lower value; 1.1% of 85,000 active; AID 719; viability, % at 10 µM;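 active = viability at or below 50% in the single dose screen; inactive = viability above 50%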;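 note: compound exposure lasted 72 h before the ATP readout; 100% = median luminescence of untreated cell-only wells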
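Test system: LL 47 human lung fibroblasts / Incubation: 72 h compound exposure at 37 °C after overnight plating / Technique: luminescent ATP detection, CellTiter-Glo / Compound dosing: 0.1% DMSO in all compound wells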
H69AR inhibit = blocks growth of human H69AR lung tumor cells. 6% of 85,000 active. H69AR lung tumor viability, ATP luminescence, 72 h; stronger effect = lower value. AID 598. viability, % at 10 µM;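 active = viability at or below 40%; inactive = viability above 40%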;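 note: multidrug resistant small cell line overexpressing MRP-1 efflux transporter; 100% = mean luminescence of untreated control wells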
bCat KO growth = beta-catenin-lacking colon tumor cell growth suppression; HCT116 beta-catenin knockout viability, CellTiter-Glo, 60 h; stronger effect = lower value; viability, % at 10 µM; 1.5% of 140,000 active;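 active = viability at or under a set limit, the compound median less 4 SD, cut at about 6% in these data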;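 note: 0% = Hyamine 1622 control at 20 µM and 100% = untreated cell control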
PTEN del growth = suppresses growth of cells with PTEN deletion; HCT116 PTEN-null viability, CellTiter-Glo, 60 h; stronger effect = lower value; viability, % at 10 µM; 1.2% of 140,000 active; AID 827;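 active = viability at or below a set limit, 4 SD under the median of all tested compounds, cut at about 3.7% in these data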;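 note: PTEN knockout HCT116 line with beta catenin targeted HCT116 as companion control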
HUVEC inhibit = blocks proliferation of human endothelial cells; AID 648; HUVEC proliferation, CellTiter-Glo luminescence, 72 h; stronger effect = lower value; 1.1% of 86,000 active; viability, % at 10 µM (by protocol);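 active = viability at or below 30%; inactive = viability above 30%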;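 note: 100% = median luminescence of DMSO-only cell control wells on each plate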
The depositor's hits bear a star; . = no result given. Shown is part of a subset that was picked to be rich in hits.

SMILES | Fibroblast inh | H69AR inhibit | bCat KO growth | PTEN del growth | HUVEC inhibit
CCCC(=O)C1=C(O)C(C(=O)OC)C(C)(C)CC1=Nc1ccc(N)cc1 (stereo not drawn) | 97 | 81 | 89 | 87 | 95
O=C(/C=C\c1ccc2c(c1)OCO2)Nc1c2c(nn1-c1ccc(Cl)cc1)CSC2 | . | . | 68 | 55 | .
CC1(c2ccccc2)CC(C)(C)N2C(=O)C3(C(C#N)=C(N)Oc4cc(O)ccc43)c3cccc1c32 (stereo not drawn) | 101 | 80 | 1.4* | 1.5* | 13*
CNC(=S)N/N=C(\C)c1ccc(N2CCOCC2)cc1 | . | . | 4.8* | 1.3* | .
CCOC(=O)N1CCN(C(=O)c2ccc3c(=O)n(CCC4=CCCCC4)c(=S)[nH]c3c2)CC1 | 91 | 43 | 62 | 48 | 78
CNCCCOc1ccc(C(C)(C)c2ccccc2)cc1 | 92 | 9.9* | 37 | 54 | 86
CCOc1ccc(-n2ccnc2SCC(=O)Nc2nnc(C)s2)cc1 | 97 | 93 | 101 | 113 | 102
Cc1nn(-c2ccccc2)c2c1C(c1ccc([N+](=O)[O-])cc1)N1C(=N2)C(=O)Nc2ccccc21 (stereo not drawn) | . | . | 42 | 32 | .
Cc1cncn1CCc1nc2c3ccccc3nc(SCC(=O)Nc3cccc(Cl)c3)n2n1 | . | . | 5.3* | 1.0* | .
Cn1c(SCC(=O)N/N=C/C=C/c2ccco2)nc2ccccc21 | . | . | 74 | 73 | .
O=C(Cc1cccc2ccccc12)N/N=C/c1ccc(OC(=O)/C=C/c2ccco2)cc1 | 94 | 24* | 67 | 66 | 78
N#CC1=C(SCC(=O)c2ccc(Br)cc2)NC2=C(C(=O)CCC2)C1c1ccco1 (stereo not drawn) | 57 | 17* | 20 | 20 | 51
Cc1nc(SCC(=O)c2cc3ccccc3oc2=O)c(C#N)c(-c2ccccc2)c1C(=O)Nc1ccccc1 | . | . | 1.4* | 1.7* | .
Cc1nc(-c2c(C(F)(F)F)noc2-c2ccc(O)cc2O)cs1 | 99 | 88 | 75 | 84 | 110
Cc1ccc(-c2csc3ncnc(NCCN4CCOCC4)c23)cc1 | 91 | 27* | 92 | 93 | 93
CN(C)S(=O)(=O)c1ccc(C(=O)Nc2nc(-c3cc4ccccc4o3)cs2)cc1 | . | . | 49 | 55 | .
Nn1c(COc2ccc(Cl)cc2)nc2ccccc2c1=O | . | . | 95 | 103 | .
O=C(COC(=O)C1CC2C=CC1C2)NCc1ccccc1Cl (stereo not drawn) | . | . | 90 | 91 | .
COc1ccc(CC(=O)NCc2cn3ccsc3n2)cc1 | 98 | 1.0* | 92 | 98 | 102
COC(=O)C1=C(NC(=O)c2ccc(C)cc2)CCS1 | . | . | 91 | 88 | .
CCOC(=O)c1c(C)[nH]c(C(=O)CSc2nnc(-c3ccncc3)n2CC)c1C | . | . | 99 | 102 | .
O=[N+]([O-])c1ccc(COc2ccc(-c3[nH]ncc3-c3ccccc3)c(O)c2)cc1 | . | . | 59 | 48 | .
O=C(NC(c1ccccc1)c1c(O)ccc2ccccc12)c1ccccc1Cl (stereo not drawn) | . | . | 82 | 87 | .
COCCCn1c(SCC(=O)Nc2ccc(NC(=O)c3ccco3)c(OC)c2)nc2ccccc2c1=O | 93 | 32* | 92 | 104 | 97
CCOc1cc(C(=O)NCCCn2ccnc2)cc(OCC)c1OCC | . | . | 90 | 92 | .
SMILES | Fibroblast inh | H69AR inhibit | bCat KO growth | PTEN del growth | HUVEC inhibit
Cc1ccccc1NS(=O)(=O)c1ccc(F)cc1 | 93 | 98 | 104 | 113 | 83
COc1ccc(OC)c(/C=N/NC(=O)CNC(=O)c2ccc(S(=O)(=O)N3CCOCC3)cc2)c1 | . | . | 93 | 102 | .
Cc1ccc(NS(C)(=O)=O)c(C(=O)c2ccccc2)c1 | 84 | 101 | 92 | 97 | 86
O=C1C(Nc2ccccc2)=C/C(=N/S(=O)(=O)c2cccs2)c2ccccc21 | . | . | 2.0* | 1.7* | .
COC(=O)C1CCN(C(=O)COC(=O)CCc2nc3ccccc3c(=O)[nH]2)CC1 | . | . | 91 | 101 | .
O=C(NNC(=O)c1ccc([N+](=O)[O-])o1)c1ccccc1 | 43* | 50 | 14 | 7 | 107
O=C(Cc1ccc(Br)cc1)N1CCN(c2ccccc2O)CC1 | . | . | 90 | 89 | .
C=CCNC(=O)COC(=O)c1ccc(Cl)c(S(=O)(=O)N(Cc2ccccc2)c2ccccc2)c1 | . | . | 78 | 97 | .
COc1ccc(-c2nnc(SCC(=O)Nc3sc4c(c3C#N)CCCC4)n2-c2ccccc2)cc1 | 27* | 2.3* | 3.9* | 1.7* | 3.7*
CCOc1cc(C(=O)N/N=C/C(Br)=C/c2ccccc2)cc(OCC)c1OCC | . | . | 14 | 2.3* | .
Cc1nc(NCc2ccco2)c2c3c(sc2n1)CCC3 | 62 | 47 | 59 | 60 | 21*
CC(C)n1cc(/C=C2/SC(=O)N(CC(=O)Nc3ccc4c(c3)OCO4)C2=O)c2ccccc21 | . | . | 35 | 54 | .
COc1ccc(CN(C(=O)c2cnccn2)C(C(=O)Nc2ccc(F)cc2)c2ccccc2)cc1 (stereo not drawn) | 97 | 75 | 87 | 88 | 91
COc1ccccc1N1CCN(C(=O)C2c3ccccc3Oc3ccccc32)CC1 | 58 | 30* | 17 | 15 | 39
C=CCn1cnc2c(c1=O)c1nc3ccccc3nc1n2/N=C/c1cccc(OC)c1 | 92 | 22* | . | . | 49
COc1cc(/C=C/C(=O)OCC(=O)Nc2ccc3c(c2)OCCO3)ccc1OCC#N | . | . | 104 | 99 | .
Nc1nnnn1/N=C/C(Br)=C/c1ccccc1 | . | 0.9* | 7 | 3.2* | 89
CCOc1ccc(S(=O)(=O)N2CCN(c3ccccc3F)CC2)c2cccnc12 | 94 | 81 | 92 | 77 | 87
O=C(CSc1ccc2ccccc2c1)Nc1nc2ccccc2[nH]1 | . | . | 94 | 101 | .
Cn1cc(C(=O)c2ccc(Cl)cc2Cl)cc1C(=O)N/N=C(\N)COc1cccc(C(F)(F)F)c1 | 77 | 27* | 5.2* | 8 | 69
CC(=O)Oc1ccc(C(=O)Nc2cc(NC(=O)c3ccc(OC(C)=O)cc3)cc(C(=O)NC(C)(C)C)c2)cc1 | . | . | 95 | 96 | .
COc1ccc(Cl)cc1-c1nc(-c2ccc(NC(=O)c3cccs3)cc2)no1 | . | . | 3.3* | 2.5* | .
Cn1c(-c2ccc(C=O)s2)nc2c3ccccc3c3ccccc3c21 | 89 | 18* | 25 | 7 | 60
O=C(NCc1ccccc1)c1c(O)c2cccc3c2n(c1=O)CCC3 | 96 | 73 | 58 | 55 | 97
Cc1ccc(-n2[nH]c(C)c(CCC#N)c2=O)cc1 | . | . | 96 | 93 | .
SMILES | Fibroblast inh | H69AR inhibit | bCat KO growth | PTEN del growth | HUVEC inhibit
O=[N+]([O-])c1cccnc1N1CCC(c2cc(-c3ccc(Cl)cc3Cl)n[nH]2)CC1 | 107 | 84 | 70 | 51 | 52
CCOc1ccc(C(=O)NC(=S)Nc2ncccc2C)cc1[N+](=O)[O-] | . | . | 2.8* | 3.3* | .
CCOC(=O)COc1ccc2ccccc2c1/C=C/[N+](=O)[O-] | . | . | 3.3* | 2.6* | .
CCOc1ccc2c(c1)-c1c(ssc1=S)C(C)(C)N2C | 97 | 32* | 78 | 79 | 77
Cc1cc(C)nc(SCc2ccc(C(=O)N/N=C/C3CCCCC3)cc2)n1 | . | . | 98 | 99 | .
CN(CCCCCCCCC(=O)/C=N/O)Cc1ccccc1 | 96 | 24* | 89 | 95 | 88
c1ccc(C2CC(c3ccccc3)n3c(nc4ccccc43)N2)cc1 (stereo not drawn) | . | . | 76 | 72 | .

Screens as filed in PubChem.
